Measured values pooled from the literature.
Lines come from different studies, so protocols differ.
Observed: enzyme activity
CYP2C9: Cytochrome P450 2C9 (CYP2C9, Homo sapiens, UniProt P11712)
CYP2C8: Cytochrome P450 2C8 (CYP2C8, Homo sapiens, UniProt P10632)

SMILES | target | test | system | conditions | measurement | result
Cc1nc2c([nH]1)c(=O)n(C)c(=O)n2Cc1ccco1 | CYP2C9 | inhibitor | human, liver microsomes | 40 µM | inhibition | 7%
CCc1cc(/C(C)=N/OCc2ccc(C3CCCCC3)c(C(F)(F)F)c2)ccc1CN1CC(C(=O)O)C1 | CYP2C8 | inhibitor | human, liver microsomes | 200 µM, 20 min | inhibition | 17%
Nc1nc(N)c2nc(C(=O)NCc3cccc(C(F)(F)F)c3)cnc2n1 | CYP2C9 | inhibitor, luciferase |  | 10 µM | inhibition | -17.1%
O=C(Nc1c2c(cc3c1CCC3)CCC2)NS(=O)(=O)/C=C/c1nccs1 | CYP2C8 | inhibitor | human, liver microsomes | 2 µM, pH 7.4 | inhibition | 59.1%
CCc1nc2c(C)cc(N3CCN(CC(=O)N4CC(O)C4)CC3)cn2c1N(C)c1nc(-c2ccc(F)cc2)c(C#N)s1 | CYP2C8 | inhibitor |  |  | kinact | 0.000588 s⁻¹
CC1(CO)C(O[C@@H]2O[C@H](C(=O)O)[C@@H](O)[C@H](O)[C@H]2O)CC[C@@]2(C)C1CC[C@]1(C)C2CC=C2[C@H]3CC(C)(C)[C@H](O)[C@@H](O)[C@]3(CO)[C@H](O)C[C@]21C (stereo partly drawn) | CYP2C8 | inhibitor, mass spectrometry | human, liver microsomes |  | IC50 | > 90 µg/mL
CCN(Cc1cnc2nc(N)nc(N)c2n1)c1ccc(C(=O)N2CCC(C(=O)OC)CC2)cc1 | CYP2C9 | inhibitor, luciferase |  | 10 µM | inhibition | -2.93%
Cc1cccc(F)c1N1CCC(N2Cc3cn(CC(C)(F)F)nc3N(Cc3ccccc3C(F)(F)F)C2=O)CC1 | CYP2C8 | inhibitor | human, liver microsomes |  | Ki | 7 µM
CON=C(N)c1ccc(-c2ccc(-c3ccc(C(N)=NOC)cc3)o2)cc1 | CYP2C8 | substrate |  |  | Km | 2.6 µM
